According to ChEMBL document CHEMBL4346669, “Novel nannocystin A analogues as anticancer therapeutics: Synthesis, biological evaluations and structure-activity relationship studies” (Eur J Med Chem, 2019):
Calls of active or inactive are those of the source.

Tests used:
A549 [1] = experiment: Antiproliferative activity against human A549 cells assessed as reduction in cell viability measured after 72 hrs by MTT assay; type: functional, cell-based
Summary of the method: (§1)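 Cells seeded 5×10^3/well, cultured overnight, then exposed to 10, 1, 0.1, 0.01, 0.001 and 0.0001 µM (from 10 mM DMSO stocks diluted in medium; vehicle 1% DMSO PBS) for 72 h at 37 °C. Medium replaced with 0.5 mg/mL MTT for 4 h, formazan dissolved in DMSO, A570 read. IC50 as mean ± SD of three independent experiments.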

HCT-116 = experiment: Antiproliferative activity against human HCT116 cells assessed as reduction in cell viability measured after 72 hrs by MTT assay; type: functional, cell-based; summary of the method: as §1
A549 [2] = experiment: Inhibition of elongation factor 1-alpha1 expression in human A549 cells at 100 nM after 24 hrs by Western blot analysis; type: functional
A549 [3] = experiment: Induction of apoptosis in human A549 cells assessed as necrotic cells at 30 nM after 12 hrs by Annexin-V FITC/propidium iodide staining based flow cytometric analysis (reference value: 1.28%); type: functional
A549 [4] = experiment: Induction of apoptosis in human A549 cells assessed as early apoptotic cells at 30 nM after 12 hrs by Annexin-V FITC/propidium iodide staining based flow cytometric analysis (reference value: 0.32%); type: functional
PC-3 = experiment: Antiproliferative activity against human PC3 cells incubated for 72 hrs by 14C-thymidine incorporation assay; type: functional, cell-based; conditions: PC-3, 72 h
HL-60 = experiment: Antiproliferative activity against human HL60 cells incubated for 96 hrs by cell-titer-Glo luminescent assay; type: functional, cell-based; conditions: HL-60, 96 h
A549 [5] = experiment: Inhibition of colony formation in human A549 cells at 10 nM incubated for 3 days followed by further incubation in drug-free medium and measured after 15 days by crystal violet staining-based inverted microscopic analysis; type: functional, cell-based
Summary of the method: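 A549 cells were plated at 500 per well in 2 mL medium for 24 h, then treated for 3 days, with drug-free medium replaced every 3 days afterwards. At day 15 after plating, colonies were fixed in 95% ethanol for 15 min, stained with 0.1% crystal violet, and counted; a colony was defined as more than 100 cells. Mean ± SD of three independent experiments.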

SH-SY5Y = experiment: Antiproliferative activity against human SH-SY5Y cells assessed as reduction in cell viability measured after 72 hrs by MTT assay; type: functional, cell-based
Summary of the method: (§2)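 Cells seeded at 5×10^3 per well and cultured overnight, then exposed for 72 h at 37 °C to six concentrations from 10 µM down to 0.0001 µM (from 10 mM DMSO stock diluted in medium; vehicle 1% DMSO in PBS). MTT at 0.5 mg/mL was added for 4 h, formazan dissolved in DMSO, and A570 read. IC50 given as mean ± SD of three independent experiments.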

A549 [6] = experiment: Cell cycle arrest in human A549 cells assessed as accumulation at G2 phase at 30 nM after 24 hrs by propidium iodide/RNase A staining-based flow cytometric analysis (reference value: 30.02%); type: functional
MDA-MB-231 = experiment: Antiproliferative activity against human MDA-MB-231 cells assessed as reduction in cell viability measured after 72 hrs by MTT assay; type: functional, cell-based; conditions: MDA-MB-231, 72 h; summary of the method: as §2
A549 [7] = experiment: Induction of apoptosis in human A549 cells assessed as viable cells at 30 nM after 12 hrs by Annexin-V FITC/propidium iodide staining based flow cytometric analysis (reference value: 97.18%); type: functional; conditions: A549, 12 h, read-out: Activity
A549 [8] = experiment: Induction of apoptosis in human A549 cells assessed as late apoptotic cells at 30 nM after 12 hrs by Annexin-V FITC/propidium iodide staining based flow cytometric analysis (reference value: 1.22%); type: functional
A-375 = experiment: Antiproliferative activity against human A375 cells assessed as reduction in cell viability measured after 72 hrs by MTT assay; type: functional, cell-based; conditions: A-375, 72 h; summary of the method: as §2
MCF7 = experiment: Antiproliferative activity against human MCF7 cells assessed as reduction in cell viability measured after 72 hrs by MTT assay; type: functional, cell-based; conditions: MCF7, 72 h; summary of the method: as §2
A549 [9] = experiment: Cell cycle arrest in human A549 cells assessed as accumulation at S phase at 30 nM after 24 hrs by propidium iodide/RNase A staining-based flow cytometric analysis (reference value: 12.57%); type: functional
A549 [10] = experiment: Cell cycle arrest in human A549 cells assessed as accumulation at G1 phase at 30 nM after 24 hrs by propidium iodide/RNase A staining-based flow cytometric analysis (reference value: 57.41%); type: functional
[11] = Homo sapiens, A549, 72 h, read-out: IC50
[12] = Homo sapiens, HCT-116, 72 h, read-out: IC50

Row | SMILES | IC50 (A549 [1]; [11]) | IC50 (HCT-116; [12]) | other results
1 | COc1cccc2c1C(=O)c1c(O)c3c(c(O)c1C2=O)C[C@@](O)(C(=O)CO)C[C@@H]3O[C@H]1C[C@H](N)[C@H](O)[C@H](C)O1 [DOXORUBICIN] | 459 nM | 366 nM | 
2 | CC[C@H](C)[C@H]1C(=O)N[C@H](Cc2cc(Cl)c(O)c(Cl)c2)C(=O)N[C@@H](C(C)(C)O)C(=O)O[C@H](c2ccccc2)C/C=C/C=C(\C)[C@H](OC)C[C@@H]2O[C@@]2(C)C(=O)N1C | 90.3 nM | 78.2 nM | 
3 | CO[C@@H]1C[C@@H]2O[C@@]2(C)C(=O)N(C)[C@@H](C(C)C)C(=O)N[C@H](Cc2cc(Cl)c(O)c(Cl)c2)C(=O)N[C@@H](C(C)(C)O)C(=O)O[C@H](c2ccccc2)[C@H](C)/C=C/C=C/1C | 3.5 nM | 6.7 nM | inhibition at 0.1 µM (A549 [2]; A549, 24 h): 100%
4 | CO[C@@H]1C/C=C(\C)C(=O)N(C)[C@@H](C(C)C)C(=O)N[C@H](Cc2cc(Cl)c(O)c(Cl)c2)C(=O)N[C@@H](CC(C)C)C(=O)O[C@H](c2ccccc2)[C@H](C)/C=C/C=C/1C | > 100 nM | > 100 nM | 
5 | CC[C@H](C)[C@@H]1NC(=O)[C@]2(C)O[C@H]2C[C@@H](OC)/C(C)=C/C=C/[C@@H](C)[C@@H](c2ccccc2)OC(=O)[C@H](C(C)(C)O)NC(=O)[C@@H](Cc2cc(Cl)c(O)c(Cl)c2)NC1=O | 557 nM | > 1000 nM | 
6 | CC[C@H](C)[C@H]1C(=O)N[C@H](Cc2cc(Cl)c(O)c(Cl)c2)C(=O)N[C@@H](C(C)(C)O)C(=O)O[C@H](c2ccccc2)[C@H](C)/C=C/C=C(\C)[C@H](OC)C[C@@H]2O[C@@]2(C)C(=O)N1C | 13.1 nM | 17 nM | Activity (A549 [3]): 11.44%; Activity (A549 [4]): 4.11%; IC50 (PC-3): 1 nM; IC50 (HL-60): 12 nM; inhibition (A549 [5]): Active; IC50 (SH-SY5Y): 2.1 nM; Activity (A549 [6]): 49.41%; IC50 (MDA-MB-231): 7.5 nM; viability at 0.03 µM (A549 [7]): 61.6%; Activity (A549 [8]): 22.88%; IC50 (A-375): 2.4 nM; IC50 (MCF7): 8.7 nM; Activity (A549 [9]): 7.38%; Activity (A549 [10]): 43.21%
7 | CO[C@@H]1C/C=C(\C)C(=O)N(C)[C@@H](C(C)C)C(=O)N[C@H](Cc2ccccc2)C(=O)N[C@@H](C(C)C)C(=O)O[C@H](c2ccccc2)C/C=C/C=C/1C | > 100 nM | > 100 nM | 
8 | CO[C@@H]1C/C=C(\C)C(=O)N(C)[C@@H](C(C)C)C(=O)N[C@H](Cc2ccccc2)C(=O)N[C@@H](C(C)C)C(=O)O[C@H](c2ccccc2)[C@H](C)/C=C/C=C/1C | > 100 nM | > 100 nM | 
9 | CO[C@@H]1C[C@@H]2O[C@@]2(C)C(=O)N[C@@H](C(C)C)C(=O)N[C@H](Cc2cc(Cl)c(O)c(Cl)c2)C(=O)N[C@@H](C(C)(C)O)C(=O)O[C@H](c2ccccc2)[C@H](C)/C=C/C=C/1C |  |  | IC50 (A549 [1]; a549): Not Active; inhibition (A549 [2]): inactive; IC50 (HCT-116; hct-116): Not Active

More lines, in order of falling IC50 (A549 [1]; [11]), values ahead:

Row | IC50 (A549 [1]; [11]) | IC50 (HCT-116; [12]) | SMILES | other results
10 | 40.5 nM | 124 nM | CC[C@H](C)[C@H]1C(=O)N[C@H](Cc2cc(Cl)c(O)c(Cl)c2)C(=O)N[C@@H](C(C)(C)O)C(=O)O[C@H](c2ccccc2)[C@H](C)/C=C/C=C(\C)[C@H](OC)C/C=C/C(=O)N1C | 
11 | 35.9 nM | 59.7 nM | CO[C@@H]1C/C=C(\C)C(=O)N(C)[C@@H](C(C)C)C(=O)N[C@H](Cc2ccc(O)cc2)C(=O)N[C@@H](C(C)C)C(=O)O[C@H](c2ccccc2)[C@H](C)/C=C/C=C/1C | 
12 | 21.6 nM | 42.1 nM | CO[C@@H]1C/C=C(\C)C(=O)N(C)[C@@H](C(C)C)C(=O)N[C@H](Cc2cc(Cl)c(O)c(Cl)c2)C(=O)N[C@@H](C(C)C)C(=O)O[C@H](c2ccccc2)[C@H](C)/C=C/C=C/1C | 
13 | 14.3 nM | 20.9 nM | CC[C@H](C)[C@H]1C(=O)N[C@H](Cc2ccccc2)C(=O)N[C@@H](C(C)(C)O)C(=O)O[C@H](c2ccccc2)[C@H](C)/C=C/C=C(\C)[C@H](OC)C[C@@H]2O[C@@]2(C)C(=O)N1C | 
14 | 13.1 nM | 60.3 nM | CC/C1=C\C=C\[C@@H](C)[C@@H](c2ccccc2)OC(=O)[C@H](C(C)C)NC(=O)[C@@H](Cc2cc(Cl)c(O)c(Cl)c2)NC(=O)[C@H](C(C)C)N(C)C(=O)/C(C)=C/C[C@H]1OC | 
15 | 10.1 nM | 16.7 nM | CC[C@H](C)[C@H]1C(=O)N[C@H](Cc2cc(Cl)c(O)c(Cl)c2)C(=O)N[C@@H](C(C)(C)O)C(=O)O[C@H](c2ccccc2)[C@H](C)/C=C/C=C(\C)[C@H](OC)C/C=C(\C)C(=O)N1C | 
16 | 3.7 nM | 25.2 nM | CC[C@H](C)[C@H]1C(=O)N[C@H](Cc2ccc(O)c(OC)c2)C(=O)N[C@@H](C(C)(C)O)C(=O)O[C@H](c2ccccc2)[C@H](C)/C=C/C=C(\C)[C@H](OC)C[C@@H]2O[C@@]2(C)C(=O)N1C | 
17 | 3.2 nM | 10.5 nM | CC[C@H](C)[C@H]1C(=O)N[C@H](Cc2cc(Cl)c(O)c(Cl)c2)C(=O)N[C@@H](C(C)C)C(=O)O[C@H](c2ccccc2)[C@H](C)/C=C/C=C(\C)[C@H](OC)C[C@@H]2O[C@@]2(C)C(=O)N1C | 
